Reference: ChEMBL document CHEMBL3822382 (Eur J Med Chem, 2016)
Active and inactive are the calls of the source. No cut-off for these calls is given here.

How the values were obtained:
[1] = Cytotoxicity against fertilized white leghorn chicken embryos in CAM model assessed as lethality at 2.5 nmol after 24 hrs relative to control; format: organism-based, Gallus gallus; conditions: in vivo
Chorioallantoic membrane = assay: Antivascular activity in fertilized white leghorn chicken egg chorioallantoic membrane assessed as blood vessel hemorrhage at 5 nmol after 12 hrs by stereomicroscopic analysis; format: functional, tissue-based; conditions: Gallus gallus
Procedure, shortened: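 Fertilized white leghorn SPF eggs were incubated to day 5 at 37 °C and 50–60% humidity. A shell window was cut, 6 mm silicon rings were placed on developing CAM vessels, and eggs were incubated another 24 h. Compound (500 μM in PBS; 10 μL = 5 nmol, 20 μL = 10 nmol) or DMSO was pipetted inside the ring. Vessel changes were imaged by stereomicroscope at 0, 12 and 24 h.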

1411HP [2] = assay: Vascular disrupting activity against multidrug resistant human 1411HP cells xenografted in athymic nude mouse assessed as disruption of blood vessel at 100 mg/kg, ip after 24 hrs by hematoxylin and eosin staining based microscopic analysis; format: functional, organism-based
Procedure, shortened: (§1)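 Athymic nude mice carried subcutaneous flank xenografts from 8 million cells. A single intraperitoneal dose of 100 mg/kg was given. After 24 h tumors were explanted, fixed in 5% formalin, paraffin-embedded and HE-stained for microscopic examination of vessels, hemorrhage and necrosis.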

1411HP [3] = assay: Vascular disrupting activity against multidrug resistant human 1411HP cells xenografted in athymic nude mouse assessed as discoloration of tumor at 100 mg/kg, ip after 24 hrs; format: functional, organism-based
Procedure, shortened: (§2)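 Athymic nude mice carried subcutaneous flank xenografts from 8 million cells in PBS. A single intraperitoneal dose of 100 mg/kg was given, and tumor discoloration was photographed 24 h later.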

HT-29 [4] = assay: Antivascular activity against in combretastatin A-4 resistant human HT-29 cells xenografted in fertilized white leghorn chicken egg chorioallantoic membrane assessed as retraction of tumor cells at 5 nmol after 24 hrs by hematoxylin and eosin staining based stereomicroscopic analysis; format: functional, cell-based
Procedure, shortened: (§3)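 Pellets of 1 × 10⁶ HT-29 cells in 10 μL of 1:1 matrigel/serum-free RPMI (gelled 30 min, 37 °C) were placed on the CAM of fertilized eggs and left 48 h. Then 100 μL of a 50 μM PBS dilution (5 nmol) was pipetted outside a silicon ring around the pellet; DMSO served as control. After 24 h, stereomicroscopy was done, and micro-xenografts were explanted, formalin-fixed, paraffin-embedded and HE-stained.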

1411HP [5] = assay: Vascular disrupting activity against multidrug resistant human 1411HP cells xenografted in athymic nude mouse assessed as tumor necrosis at 100 mg/kg, ip after 24 hrs by hematoxylin and eosin staining based microscopic analysis; format: functional, organism-based; procedure, shortened: as §1
HT-29 [6] = assay: Cell cycle arrest in combretastatin A-4 resistant human HT-29 cells assessed as mitotic cells at 100 nM after 24 hrs by propidium iodide/immunostaining method (reference value: 3.1 to 3.2%); format: functional
Procedure, shortened: (§4)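 HT-29 cells (200,000/well) were treated 24 h with 100 nM indole, 5 μM CA-4 or DMSO. Cells were trypsinized, fixed in 4% formaldehyde (20 min, RT) and permeabilized in 90% ice-cold methanol (30 min). They were immunostained with anti-phospho-histone H3 (Ser10) (5 μg/mL, 37 °C, 1 h) plus an AlexaFluor-488 secondary, then stained with PI/RNase (30 min, 37 °C). Flow cytometry of 10,000 single cells assigned G1/S/G2/M.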

[7] = Cell cycle arrest in human 518A2 cells assessed as accumulation at G1 phase at 100 nM after 24 hrs by propidium iodide staining-based flow cytometry (reference value: 49.5%); format: functional
A2780cisR [8] = assay: Vascular disrupting activity against human A2780cis cells xenografted in athymic nude mouse assessed as disruption of blood vessel at 100 mg/kg, ip after 24 hrs by hematoxylin and eosin staining based microscopic analysis; format: functional, organism-based; procedure, shortened: as §1
A2780cisR [9] = assay: Vascular disrupting activity against human A2780cis cells xenografted in athymic nude mouse assessed as discoloration of tumor at 100 mg/kg, ip after 24 hrs; format: functional, organism-based; procedure, shortened: as §2
HT-29 [10] = assay: Induction of cytoskeletal damage in combretastatin A-4 resistant human HT-29 cells xenografted in fertilized white leghorn chicken egg chorioallantoic membrane at 5 nmol after 24 hrs by hematoxylin and eosin staining based stereomicroscopic analysis; format: functional, cell-based
Procedure, shortened: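 Pellets of 1×10^6 HT-29 cells in matrigel/serum-free RPMI placed on the CAM of fertilized eggs for 48 h. Then 5 nmol (100 µL of 50 µM in PBS) applied outside a silicon ring around the pellet; DMSO as control. Imaged by stereomicroscopy after 24 h. Micro-xenografts then explanted, formalin-fixed, paraffin-embedded and HE-stained.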

[11] = Cell cycle arrest in human 518A2 cells assessed as accumulation at S phase at 100 nM after 24 hrs by propidium iodide staining-based flow cytometry (reference value: 20.4%); format: functional
Gallus gallus = species on record: Gallus gallus; assay: Cytotoxicity against fertilized white leghorn chicken egg chorioallantoic membrane microtumor model of CA-4 resistant human HT-29 cells assessed as reduction in embryo vitality at 5 nmol after 24 hrs; format: organism-based; conditions: ht-29, 24 h
[12] = Cell cycle arrest in human 518A2 cells assessed as apoptotic index ratio at 100 nM after 24 hrs by propidium iodide staining-based flow cytometry relative to control; format: functional
HT-29 [13] = assay: Cell cycle arrest in combretastatin A-4 resistant human HT-29 cells assessed as accumulation at G1 phase at 100 nM after 24 hrs by propidium iodide staining-based flow cytometry (reference value: 68.1 +/- 0.3%); format: functional; procedure, shortened: as §4
HT-29 [14] = assay: Cell cycle arrest in combretastatin A-4 resistant human HT-29 cells assessed as accumulation at G2 phase at 50 nM after 24 hrs by propidium iodide staining-based flow cytometry (reference value: 15.6 +/- 0.1%); format: functional
A2780cisR [15] = assay: Antitumor activity against human A2780cis cells xenografted in athymic nude mouse assessed as reduction in tumor growth at 40 mg/kg, ip administered on day 3, 7, 10 and 14; format: functional, organism-based
1411HP [16] = assay: Vascular disrupting activity against multidrug resistant human 1411HP cells xenografted in athymic nude mouse assessed as hemorrhage at 100 mg/kg, ip after 24 hrs by hematoxylin and eosin staining based microscopic analysis; format: functional, organism-based; procedure, shortened: as §1
HT-29 [17] = assay: Antivascular activity against in combretastatin A-4 resistant human HT-29 cells xenografted in fertilized white leghorn chicken egg chorioallantoic membrane assessed as blood vessel destruction at 5 nmol after 24 hrs by hematoxylin and eosin staining based stereomicroscopic analysis; format: functional, cell-based; procedure, shortened: as §3
HT-29 [18] = assay: Cell cycle arrest in combretastatin A-4 resistant human HT-29 cells assessed as mitotic cells at 50 nM after 24 hrs by propidium iodide/immuno-staining method (reference value: 3.1 to 3.2%); format: functional
A2780cisR [19] = assay: Vascular disrupting activity against human A2780cis cells xenografted in athymic nude mouse assessed as tumor necrosis at 100 mg/kg, ip after 24 hrs by hematoxylin and eosin staining based microscopic analysis; format: functional, organism-based; procedure, shortened: as §1
HT-29 [20] = assay: Cell cycle arrest in combretastatin A-4 resistant human HT-29 cells assessed as accumulation at S phase at 50 nM after 24 hrs by propidium iodide staining-based flow cytometry (reference value: 13.7 +/- 0.3%); format: functional
A2780cisR [21] = assay: Vascular disrupting activity against human A2780cis cells xenografted in athymic nude mouse assessed as hemorrhage at 100 mg/kg, ip after 24 hrs by hematoxylin and eosin staining based microscopic analysis; format: functional, organism-based; procedure, shortened: as §1
[22] = Cell cycle arrest in human 518A2 cells assessed as accumulation at subG1 phase at 100 nM after 24 hrs by propidium iodide staining-based flow cytometry (reference value: 3.8%); format: functional
Sus scrofa = species on record: Sus scrofa; assay: Decrease in rate of porcine brain alpha/beta tubulin polymerization at 5 uM measured every 20 sec by microplate reader analysis

COc1cc(-c2ncn(C)c2-c2ccc3c(c2)c(Cl)cn3C)cc(OC)c1OC
mortality at 24 h [1]: 67% | Activity (Chorioallantoic membrane): Active

COc1cc(-c2ncn(C)c2-c2ccc3c(c2)c(Cl)cn3C)cc(Br)c1OC.Cl
Activity (1411HP [2]): Active | Activity (1411HP [3]): Active | Activity (HT-29 [4]): Active | Activity (1411HP [5]): Active | Activity (HT-29 [6]): 77.8% | Activity [7]: 41% | Activity (A2780cisR [8]): Active | Activity (A2780cisR [9]): Active | Activity (HT-29 [10]): Active | Activity [11]: 17.8% | Activity (Gallus gallus): Non-toxic | Ratio [12]: 4.4 | Activity (HT-29 [13]): 12% | Activity (HT-29 [14]): 15.2% | Activity (A2780cisR [15]): Active | Activity (1411HP [16]): Active | Activity (HT-29 [17]): Active | Activity (HT-29 [18]): 28% | Activity (A2780cisR [19]): Active | Activity (HT-29 [20]): 13.5% | Activity (A2780cisR [21]): Active | Activity [22]: 7.4% | Activity (Sus scrofa): Active
